Our source for the EC50 and MIC values is ChEMBL document CHEMBL3045489, “Synthesis, fungicidal activity, and QSAR of a series of 2-dichlorophenyl-3-triazolylpropyl ethers” (J Agric Food Chem, 2000).

One may read the EC50 as the concentration giving half of the maximal effect. One may read the MIC as the lowest concentration that inhibits growth of the organism.

One experiment concerns Cercospora beticola. As to the kind of experiment: Antifungal activity against Cercospora beticola assessed as inhibition of radial growth on potato dextrose. Format: functional, organism-based. In outline: (§1)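 Radial growth inhibition on potato dextrose or Czapek agar across 100-0.1 mg L-1. ED50 calculated for each compound.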
For the next experiment, the system named is Pyrenophora teres. Description: Antifungal activity against Pyrenophora teres assessed as inhibition of radial growth on potato dextrose. Format: functional, organism-based.
A further experiment relates to Bipolaris maydis. Description: Antifungal activity against Cochliobolus heterostrophus assessed as inhibition of radial growth on potato dextrose. Type of experiment: functional, organism-based. In outline:
as §1

A further experiment deals with Botrytis cinerea. Description: Antifungal activity against Botryotinia fuckelianaassessed as inhibition of radial growth on potato dextrose. Type of experiment: functional, organism-based. In outline: as §1
A further experiment relates to Uromyces appendiculatus. As to the kind of experiment: Fungicidal activity against Uromyces appendiculatus inoculated in Phaseolus vulgaris placed in growth room after 24 hr incubation assessed as direct protection after 6 to 10 days. Format: functional. In short, it runs like this:
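Bean plants grown at 22 ± 1 °C, 80 ± 10% RH. Compound in acetone/water (1:4 v/v) with Tween 20 (0.4 mg mL-1) was sprayed on leaves until moist at 100 to 0.001 mg L-1. One day later leaves were inoculated with U. appendiculatus uredospores (1 × 10^5 spores mL-1), held 24 h at 22 ± 2 °C and 100% RH, then moved to the growth room. Scored at 6, 8 and 10 days as MIC.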

For experiment [1], the system named is Podosphaera fuliginea. Description: Fungicidal activity against Podosphaera fuliginea inoculated in […] placed in growth room after 24 hr incubation assessed as direct protection after 6 to 10 days. Type of experiment: functional.
The test system of another experiment is Oculimacula yallundae. Description: Antifungal activity against Oculimacula yallundae assessed as inhibition of radial growth on potato dextrose. Format: functional, organism-based. In outline: as §1
A further experiment has as its system Fusarium graminearum. Description: Antifungal activity against Fusarium graminearum assessed as inhibition of radial growth on potato dextrose. Format: functional, organism-based. In outline:
as §1

For another experiment, the system named is Ustilago maydis. As to the kind of experiment: Antifungal activity against Ustilago maydis assessed as inhibition of radial growth on potato dextrose. Format: functional, organism-based. Particulars: Mycosarcoma maydis.
Experiment [2] deals with Podosphaera fuliginea. Description: Fungicidal activity against Podosphaera fuliginea inoculated in […] placed in growth room after 24 hr incubation assessed as disease cure after 24 hr of inoculation. Type of experiment: functional.

Molecules are shown by their SMILES. Values after ≈ are worked out from the molar mass of the structure shown.

Take `CC(C)=CCOCC(Cn1cncn1)c1ccc(Cl)cc1Cl` (racemic): the EC50 came to 0.18 µg/mL (≈ 0.529 µM) in the experiment on Cercospora beticola; 0.5 µg/mL (≈ 1.47 µM) with Pyrenophora teres; 0.13 µg/mL (≈ 0.382 µM) with Bipolaris maydis; 0.9 µg/mL (≈ 2.65 µM) in the experiment on Botrytis cinerea; 1 µg/mL (≈ 2.94 µM) in the experiment on Oculimacula yallundae; 40 µg/mL (≈ 118 µM) with Fusarium graminearum. For the same molecule, the EC50 in the experiment on Ustilago maydis stood at 0.22 µg/mL (≈ 0.647 µM). Moreover, the MIC in the experiment with Uromyces appendiculatus turned out to be 160 µg/mL (≈ 470 µM); with Podosphaera fuliginea [1], 100 µg/mL (≈ 294 µM).
Take `C=C(Cn1cncn1)c1ccc(Cl)cc1Cl`: the EC50 in the experiment on Cercospora beticola turned out to be 0.6 µg/mL (≈ 2.36 µM); with Pyrenophora teres, 0.9 µg/mL (≈ 3.54 µM); with Bipolaris maydis, 0.4 µg/mL (≈ 1.57 µM); with Botrytis cinerea, 4.5 µg/mL (≈ 17.7 µM); with Oculimacula yallundae it was 0.45 µg/mL (≈ 1.77 µM); with Fusarium graminearum, 2.9 µg/mL (≈ 11.4 µM). The EC50 with Ustilago maydis was 0.8 µg/mL (≈ 3.15 µM). Moreover, the MIC in the experiment on Uromyces appendiculatus was determined as 150 µg/mL (≈ 590 µM); in the experiment on Podosphaera fuliginea [1] it was 8 µg/mL (≈ 31.5 µM); in the experiment on Podosphaera fuliginea [2], 1 µg/mL (≈ 3.94 µM).
Regarding `O=[N+]([O-])c1ccc(COCC(Cn2cncn2)c2ccc(Cl)cc2Cl)cc1` (racemic), the EC50 with Cercospora beticola was 0.09 µg/mL (≈ 0.221 µM); with Pyrenophora teres it was 0.75 µg/mL (≈ 1.84 µM); with Bipolaris maydis it was 0.15 µg/mL (≈ 0.368 µM); in the experiment on Botrytis cinerea it was 2.8 µg/mL (≈ 6.88 µM); in the experiment on Oculimacula yallundae it was 0.18 µg/mL (≈ 0.442 µM); in the experiment on Fusarium graminearum it was more than 200 µg/mL. The EC50 in the experiment with Ustilago maydis came out at 0.08 µg/mL (≈ 0.196 µM). Further, the values for the MIC in the experiment with Uromyces appendiculatus and in the experiment with Podosphaera fuliginea [1] were 43 µg/mL (≈ 106 µM) and 10 µg/mL (≈ 24.6 µM), respectively.
`N#CCCOCC(Cn1cncn1)c1ccc(Cl)cc1Cl` (racemic): the EC50 in the experiment with Cercospora beticola turned out to be 4 µg/mL (≈ 12.3 µM); with Pyrenophora teres, 32 µg/mL (≈ 98.4 µM); in the experiment with Bipolaris maydis, 8.5 µg/mL (≈ 26.1 µM); in the experiment on Botrytis cinerea, 18 µg/mL (≈ 55.4 µM); in the experiment with Oculimacula yallundae, 20 µg/mL (≈ 61.5 µM); in the experiment on Fusarium graminearum, 32 µg/mL (≈ 98.4 µM). In the experiment on Ustilago maydis, the EC50 was determined as 4 µg/mL (≈ 12.3 µM). The results for the MIC in the experiment on Uromyces appendiculatus and with Podosphaera fuliginea [1] were 250 µg/mL (≈ 769 µM) and 60 µg/mL (≈ 185 µM), respectively.
For the molecule `Clc1ccc(C(COCc2ccc(-c3ccccc3)cc2)Cn2cncn2)c(Cl)c1` (racemic), the EC50 with Cercospora beticola was 0.18 µg/mL (≈ 0.411 µM); in the experiment on Pyrenophora teres it was 0.55 µg/mL (≈ 1.25 µM); in the experiment with Bipolaris maydis it was 0.18 µg/mL (≈ 0.411 µM); with Botrytis cinerea, 2.8 µg/mL (≈ 6.39 µM); in the experiment on Oculimacula yallundae, 0.5 µg/mL (≈ 1.14 µM); in the experiment on Fusarium graminearum, more than 200 µg/mL. In the experiment with Ustilago maydis, the EC50 came out at 0.03 µg/mL (≈ 0.0684 µM). The MIC with Uromyces appendiculatus was 28 µg/mL (≈ 63.9 µM); in the experiment with Podosphaera fuliginea [1], 10 µg/mL (≈ 22.8 µM); in the experiment on Podosphaera fuliginea [2], 6 µg/mL (≈ 13.7 µM).
In the case of `Clc1ccc(C(COCCCc2ccccc2)Cn2cncn2)c(Cl)c1` (racemic), the EC50 was found to be 0.18 µg/mL (≈ 0.461 µM) with Cercospora beticola; 1.3 µg/mL (≈ 3.33 µM) in the experiment with Pyrenophora teres; 0.19 µg/mL (≈ 0.487 µM) in the experiment with Bipolaris maydis; 2.3 µg/mL (≈ 5.89 µM) with Botrytis cinerea; 2.3 µg/mL (≈ 5.89 µM) in the experiment on Oculimacula yallundae; 18 µg/mL (≈ 46.1 µM) with Fusarium graminearum. Moreover, in the experiment with Ustilago maydis, the EC50 came to 0.15 µg/mL (≈ 0.384 µM). Further, the MIC in the experiment on Uromyces appendiculatus worked out at 200 µg/mL (≈ 512 µM); with Podosphaera fuliginea [1], 100 µg/mL (≈ 256 µM).
For `Clc1ccc([C@@H](COCc2ccccc2)Cn2cncn2)c(Cl)c1`, the EC50 in the experiment on Cercospora beticola was 0.18 µg/mL (≈ 0.497 µM); in the experiment on Pyrenophora teres, 0.35 µg/mL (≈ 0.966 µM); with Bipolaris maydis, 0.25 µg/mL (≈ 0.69 µM); with Botrytis cinerea it was 1.3 µg/mL (≈ 3.59 µM); in the experiment with Oculimacula yallundae, 0.6 µg/mL (≈ 1.66 µM); in the experiment on Fusarium graminearum it was 13 µg/mL (≈ 35.9 µM). In addition, the EC50 in the experiment on Ustilago maydis is 0.09 µg/mL (≈ 0.248 µM). The MIC stood at 50 µg/mL (≈ 138 µM) in the experiment with Uromyces appendiculatus and 100 µg/mL (≈ 276 µM) with Podosphaera fuliginea [1].
As to `Clc1ccc(C(COCc2ccc3ccccc3c2)Cn2cncn2)c(Cl)c1` (racemic), the EC50 in the experiment with Cercospora beticola was found to be 0.23 µg/mL (≈ 0.558 µM); in the experiment with Pyrenophora teres, 0.25 µg/mL (≈ 0.606 µM); in the experiment with Bipolaris maydis it was 0.15 µg/mL (≈ 0.364 µM); in the experiment on Botrytis cinerea, 2.8 µg/mL (≈ 6.79 µM); with Oculimacula yallundae it was 1 µg/mL (≈ 2.43 µM); in the experiment on Fusarium graminearum, 130 µg/mL (≈ 315 µM). In the experiment on Ustilago maydis, the EC50 turned out to be 0.18 µg/mL (≈ 0.437 µM). Moreover, the figures for the MIC in the experiment on Uromyces appendiculatus and with Podosphaera fuliginea [1] were 120 µg/mL (≈ 291 µM) and 50 µg/mL (≈ 121 µM), respectively.
In the case of `C=C(C)COCC(Cn1cncn1)c1ccc(Cl)cc1Cl` (racemic), the EC50 in the experiment with Cercospora beticola turned out to be 0.15 µg/mL (≈ 0.46 µM); with Pyrenophora teres, 0.75 µg/mL (≈ 2.3 µM); in the experiment on Bipolaris maydis, 0.1 µg/mL (≈ 0.307 µM); in the experiment with Botrytis cinerea, 1.2 µg/mL (≈ 3.68 µM); with Oculimacula yallundae it was 0.5 µg/mL (≈ 1.53 µM); in the experiment with Fusarium graminearum, 13 µg/mL (≈ 39.8 µM). In addition, in the experiment on Ustilago maydis, the EC50 is 0.25 µg/mL (≈ 0.766 µM). Also, the MIC came to 150 µg/mL (≈ 460 µM) in the experiment with Uromyces appendiculatus and 50 µg/mL (≈ 153 µM) in the experiment on Podosphaera fuliginea [1].
For the molecule `C=C(Cl)COCC(Cn1cncn1)c1ccc(Cl)cc1Cl` (racemic), the EC50 with Cercospora beticola was determined as 0.23 µg/mL (≈ 0.664 µM); with Pyrenophora teres it was 2 µg/mL (≈ 5.77 µM); in the experiment on Botrytis cinerea it was 0.8 µg/mL (≈ 2.31 µM); in the experiment with Oculimacula yallundae, 0.5 µg/mL (≈ 1.44 µM); with Fusarium graminearum, 12 µg/mL (≈ 34.6 µM); in the experiment on Ustilago maydis, 0.5 µg/mL (≈ 1.44 µM). In the experiment on Uromyces appendiculatus, the MIC was more than 100 µg/mL.
Turning to `Clc1ccc(C(COCc2cccs2)Cn2cncn2)c(Cl)c1` (racemic), the EC50 turned out to be 0.2 µg/mL (≈ 0.543 µM) in the experiment with Cercospora beticola; 0.7 µg/mL (≈ 1.9 µM) in the experiment with Pyrenophora teres; 0.2 µg/mL (≈ 0.543 µM) in the experiment on Bipolaris maydis; 2 µg/mL (≈ 5.43 µM) in the experiment with Botrytis cinerea; 1.2 µg/mL (≈ 3.26 µM) with Oculimacula yallundae; 1.5 µg/mL (≈ 4.07 µM) with Fusarium graminearum. In addition, the half-maximal effective concentration (EC50) with Ustilago maydis was determined as 0.1 µg/mL (≈ 0.272 µM). The MIC came to 200 µg/mL (≈ 543 µM) in the experiment on Uromyces appendiculatus and 100 µg/mL (≈ 272 µM) in the experiment on Podosphaera fuliginea [1].
